Assay results published in ChEMBL document CHEMBL1144082, “Orizabins V-VIII, tetrasaccharide glycolipids from the Mexican scammony root (Ipomoea orizabensis)” (1999).
Values after ≈ are worked out from the molar mass of the structure shown.

Tests used:
Format in all cases: functional
[1] = tested on: HCT-15; experiment: Cytotoxicity against human HCT-15 cells after 72 hrs by SRB method; conditions: HCT-15, 72 h, read-out: ED50 (the source's name)
How it was run: (§1)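 Cell lines kept in RPMI 1640 with 10% fetal bovine serum, 37 °C, 5% CO2, 100% humidity. Log-phase cells treated in triplicate with glycolipids over 0.16–20 μg/mL for 72 h at 37 °C, 5% CO2. Cell concentration determined by sulforhodamine B staining; ED50 taken as dose inhibiting 50% of control growth. Ellipticine as positive control.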

[2] = Cytotoxicity against human SQC1 cells after 72 hrs by SRB method; conditions: SQC1, 72 h, read-out: ED50 (the source's name); how it was run: as §1
[3] = tested on: KB; experiment: Cytotoxicity against human KB cells after 72 hrs by SRB method; conditions: read-out: ED50 (the source's name); how it was run: as §1
[4] = tested on: OVCAR; experiment: Cytotoxicity against human OVCAR cells after 72 hrs by SRB method; conditions: read-out: ED50 (the source's name); how it was run: as §1

Structure (SMILES) | EC50 [1] | EC50 [2] | EC50 [3] | EC50 [4]
CCCCC[C@H]1CCCCCCCCCC(=O)O[C@@H]2[C@@H](O[C@@H]3O[C@H](C)[C@@H](O)[C@H](O)[C@H]3O)[C@H](C)O[C@@H](O[C@H]3[C@H](O[C@H]4[C@H](O1)O[C@H](C)[C@@H](O)[C@@H]4O)O[C@H](CO)[C@@H](O)[C@@H]3O)[C@@H]2OC(=O)[C@@H](C)CC [SCAMMONIN II] | > 15 µg/mL | > 15 µg/mL | 7 µg/mL (≈ 7.45 µM) | > 15 µg/mL
C/C=C(\C)C(=O)O[C@H]1[C@H](O)[C@@H](O)[C@H](O[C@@H]2[C@H]3OC(=O)CCCCCCCCC[C@H](CCCCC)O[C@@H]4O[C@H](C)[C@@H](O)[C@H](O)[C@H]4O[C@@H]4O[C@H](CO)[C@@H](O)[C@H](O)[C@H]4O[C@H](O[C@H]2C)[C@@H]3OC(=O)[C@@H](C)CC)O[C@@H]1C [SCAMMONIN I] | > 15 µg/mL | > 15 µg/mL | 7 µg/mL (≈ 6.85 µM) | > 15 µg/mL
CCCCC[C@H]1CCCCCCCCCC(=O)O[C@@H]2[C@@H](O[C@@H]3O[C@H](C)[C@@H](OC(=O)[C@H](C)[C@@H](C)O)[C@H](O)[C@H]3O)[C@H](C)O[C@@H](O[C@H]3[C@H](O[C@H]4[C@H](O1)O[C@H](C)[C@@H](O)[C@@H]4O)O[C@H](CO)[C@@H](O)[C@@H]3O)[C@@H]2OC(=O)[C@@H](C)CC [ORIZABIN V] | > 15 µg/mL | > 15 µg/mL | 7 µg/mL (≈ 6.74 µM) | > 15 µg/mL
Cc1c2ccncc2c(C)c2c1[nH]c1ccccc12 [ELLIPTECINE] | 0.24 µg/mL (≈ 0.974 µM) | 0.41 µg/mL (≈ 1.66 µM) | 0.33 µg/mL (≈ 1.34 µM) | 0.58 µg/mL (≈ 2.35 µM)
CCCCC[C@H]1CCCCCCCCCC(=O)O[C@H]2[C@H](O)[C@@H](COC(=O)[C@H](C)[C@@H](C)O)O[C@@H](O[C@H]3[C@H](O1)O[C@H](C)[C@@H](O)[C@@H]3O)[C@@H]2O[C@@H]1O[C@@H](C)[C@H](O[C@@H]2O[C@H](C)[C@@H](O)[C@H](O)[C@H]2O)[C@@H](O)[C@H]1OC(=O)[C@@H](C)CC [ORIZABIN VIII] | > 15 µg/mL | > 15 µg/mL | 7 µg/mL (≈ 6.74 µM) | > 15 µg/mL
CCCCC[C@H]1CCCCCCCCCC(=O)O[C@@H]2[C@@H](O[C@@H]3O[C@H](C)[C@@H](O)[C@H](O)[C@H]3O)[C@H](C)O[C@@H](O[C@H]3[C@H](O[C@H]4[C@H](O1)O[C@H](C)[C@@H](O)[C@@H]4O)O[C@H](COC(=O)[C@@H](C)CC)[C@@H](O)[C@@H]3O)[C@@H]2OC(=O)[C@H](C)[C@@H](C)O [ORIZABIN VI] | > 15 µg/mL | > 15 µg/mL | 7 µg/mL (≈ 6.74 µM) | > 15 µg/mL
CCCCC[C@H]1CCCCCCCCCC(=O)O[C@@H]2[C@@H](O[C@@H]3O[C@H](C)[C@@H](O)[C@H](O)[C@H]3O)[C@H](C)O[C@@H](O[C@H]3[C@H](O[C@H]4[C@H](O1)O[C@H](C)[C@@H](O)[C@@H]4O)O[C@H](COC(=O)[C@H](C)[C@@H](C)O)[C@@H](O)[C@@H]3O)[C@@H]2OC(=O)[C@@H](C)CC [ORIZABIN VII] | > 15 µg/mL | > 15 µg/mL | 7 µg/mL (≈ 6.74 µM) | > 15 µg/mL
